Compound activity deposited in PubChem by several laboratories.
Only some compounds are listed: those with a hit (about 29% of all), similar ones and a draw of the others.
CYP2C19 inh: blocks human cytochrome P450 2C19; CYP2C19 Supersomes, luciferin-H EGE luminescence, 30 min; inhibition, % at 5 µM; 21% of 96,000 active; AID 778;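 active means CYP2C19 inhibition above a set limit at 5 µM in the primary screen, cut at about 50% in these data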;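 further: plate controls were negative control wells for no effect and 2.5 mM tranylcypromine positive control for full effect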
CYP2C9 act: CYP2C9 (human) activation; AID 1024; P11712; activation factor at 5 µM; recombinant CYP2C9, luciferin-H conversion, luminescence; stronger effect = higher value; factor 1 = untreated enzyme, 0 = blocked; 1.4% of 96,000 active;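 active means activation factor of 2 or more for CYP2C9 at a 5 µM dose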;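 further: 0 = sulfaphenazole-blocked wells and 1 = vehicle-only wells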
Target sequence (P11712 whole entry, looked up): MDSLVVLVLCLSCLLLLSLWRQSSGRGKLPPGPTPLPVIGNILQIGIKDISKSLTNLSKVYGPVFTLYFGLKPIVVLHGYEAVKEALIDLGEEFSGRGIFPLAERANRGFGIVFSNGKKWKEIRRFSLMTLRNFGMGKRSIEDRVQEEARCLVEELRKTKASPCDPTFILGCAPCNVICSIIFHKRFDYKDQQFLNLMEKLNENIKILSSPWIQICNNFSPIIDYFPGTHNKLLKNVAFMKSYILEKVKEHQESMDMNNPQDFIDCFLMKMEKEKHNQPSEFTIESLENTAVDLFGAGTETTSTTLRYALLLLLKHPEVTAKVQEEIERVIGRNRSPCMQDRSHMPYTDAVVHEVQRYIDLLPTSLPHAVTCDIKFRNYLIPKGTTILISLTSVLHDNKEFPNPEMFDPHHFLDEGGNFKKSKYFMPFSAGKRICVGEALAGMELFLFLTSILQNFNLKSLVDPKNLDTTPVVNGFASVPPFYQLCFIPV
CYP2C19 activ: cytochrome P450 2C19 (human) activation; P33261; recombinant CYP2C19, luciferin-H EGE luminescence; stronger effect = higher value; 0 = fully inhibited enzyme, 1 = untreated enzyme; activation factor at 5 µM; 96,000 tested, under 10 active; AID 1025;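 active means activation factor of at least 2 at 5 µM in the primary screen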;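 further: 0 = wells with 2.5 mM tranylcypromine and 1 = vehicle-only wells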
CYP2C9 inhib: human CYP2C9 inhibition | P11712 | AID 777 | inhibition, % at 5 µM | CYP2C9 Supersomes, luciferin-H conversion, luminescence | 20% of 96,000 active;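 active means blocking of liver enzyme CYP2C9 beyond about 50% at 5 µM, limit read from the data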
Ecoli WT expand: E. coli BW25113 growth inhibition, expanded screen; OD600 absorbance; growth inhibition, % at 100 µM; 0.15% of 98,000 active;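 active means growth inhibition above about 50% at one test dose, limit read from the data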;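 further: growth measured after 20 h incubation at 37 °C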
tolC growth inh: E. coli tolC mutant growth inhibition | E. coli BW25113 tolC mutant growth, OD615 | growth inhibition, % at 10 µM (by protocol) | 2.2% of 65,000 active | AID 573;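 active means growth inhibition at or above a cutoff equal to the mean over every tested compound plus 3 SD, cut at about 60% in these data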;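 further: growth measured after 20 h incubation at 37 °C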
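test system = E. coli BW25113 ΔtolC::kan bacteria | medium = LB with kanamycin 50 µg/mL | signal = OD at 615 nm | schedule = 37 °C, 20 h exposure | evaluation = % inhibition of E. coli growth | compound dosing = one dose of 10 µM final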
* = called active by the depositor; . = no result shown.

SMILES	CYP2C19 inh	CYP2C9 act	CYP2C19 activ	CYP2C9 inhib	Ecoli WT expand	tolC growth inh
CCOc1ccc(NC(=O)C(C)O)c(NS(=O)(=O)c2ccc(CCNC(C)=O)cc2)c1 (stereo not given)	16	0.9	0.8	7	-2	-17
COC(=O)c1cc2c(s1)CS(=O)C2 (stereo not given)	.	.	.	.	3	-1
CCC(=O)Nc1cc(-c2nn(C)c(=O)c3ccccc23)ccc1N1CCCCC1	37	0.2	0.6	81*	9	7
Cc1cc(Cl)ccc1OCCCC(=O)N1CCCCC1	97*	1.3	0	-26	-5	.
O=C(CSc1nc(-c2ccco2)cc(C(F)(F)F)n1)N1CCN(Cc2ccccc2)CC1	83*	0.3	0.2	68*	-8	16
CCCOc1cccc(-c2cc(C(=O)NNC(=S)NCC)c3ccccc3n2)c1	22	0.3	0.8	70*	-12	.
O=C(CP(=O)(CO)CO)c1ccc(Cl)cc1	-22	1.2	1.2	-19	4	1
COc1ccc(C)cc1N(CC(N)=O)S(=O)(=O)c1ccc(C)cc1	90*	0.5	0.1	54*	4	-17
CCOc1ccc(-n2cnnn2)cc1S(=O)(=O)Nc1c(C)cccc1C	12	0.6	0.9	36	4	4
Brc1ccccc1-c1nnc(CSc2nnnn2-c2ccccc2)o1	92*	0.6	0.1	42	-20	25
Cc1nc2sc(C(c3cccs3)N3CCOCC3)c(O)n2n1 (stereo not given)	8	1	0.9	-4	3	-18
CC1Cc2nc(SCC(=O)N3CCCC3)n(C)c(=O)c2S1 (stereo not given)	-10	0.9	1.1	8	2	-11
COc1ccccc1NC(=O)/C(C#N)=C/C=C/c1ccco1	-4	3*	1	-203	-14	.
O=C(c1cccc(S(=O)(=O)N2CCCC2)c1)c1nnc(-c2ccncc2)o1	78*	0.1	0.2	90*	-1	-2
COc1cc(OC)c(C(=O)Nc2cccc(C(C)=O)c2)cc1OC	33	0.4	0.7	59*	0	.
Cc1cccc(CC(Cc2nc3ccccc3[nH]2)c2nc3ccccc3[nH]2)c1 (stereo not given)	93*	0.1	0.1	88*	-8	.
COc1cc(NS(=O)(=O)c2ccc(OC)c(C)c2C)c(OC)cc1Cl	99*	0	0	99*	-11	65*
Cc1noc(C)c1S(=O)(=O)N1CCCCC1	12	0.7	0.9	32	7	.
Cc1ccccc1N1C(=O)N(c2cccc(C(F)(F)F)c2)C2CS(=O)(=O)CC21 (stereo not given)	63*	0.8	0.4	20	3	6
N#C/C(=C\c1ccc(Cl)cc1Cl)c1n[nH]c(Cn2cncn2)n1	61*	0.2	0.4	78*	-6	.
c1ccc(Oc2cccc(OCCCn3cncn3)c2)cc1	100*	0.1	0	94*	16	9
O=S(=O)(NCc1cccnc1)c1ccccc1	16	1.1	0.8	-5	0	.
O=S(=O)(NCc1ccccc1)c1cccs1	51*	0.9	0.5	7	6	.
Cc1ccc(-n2nc(C)c3c2OC(N)=C(C#N)C3c2ccoc2)cc1 (stereo not given)	26	0.4	0.7	64*	-7	-9
O=C(CSc1ncnc2sc3c(c12)CCCCC3)NCc1ccco1	34	0.7	0.7	31	3	11
SMILES	CYP2C19 inh	CYP2C9 act	CYP2C19 activ	CYP2C9 inhib	Ecoli WT expand	tolC growth inh
CCSc1nnc(NC(=O)COc2cccc3ccccc23)s1	22	0.4	0.8	57*	-13	.
COc1ccccc1-n1cnc2cc(C(=O)NCCCN3CCOCC3)ccc21	18	0.7	0.8	27	1	-22
O=S(=O)(c1ccc(Oc2ncnc3scc(-c4ccccc4)c23)cc1)N1CCOCC1	72*	0.3	0.3	73*	-5	33
O=C1C(Cl)=C(N2CCOCC2)C(=O)N1CCc1ccccc1	88*	1	0.1	2	-1	16
COc1ccc2[nH]c(C)c(C(=O)CN3CCN(C(=O)c4ccco4)CC3)c2c1	20	0.8	0.8	15	5	1
CCOC(=O)Cn1c(-c2cccnc2Cl)nc2cc(Cl)c(Cl)cc21	10	0.8	0.9	24	-4	.
C=CCc1cccc2cc(C(=O)NCc3ccc(C(=O)OCC)o3)c(=O)oc12	44	0.6	0.6	40	-2	.
CCn1c(SCC(=O)N2CCOCC2)nnc1-c1cccs1	7	0.9	0.9	10	4	-12
O=c1ccn(CCOc2ccc(Cl)cc2)c(=O)[nH]1	59*	0.6	0.4	42	3	-7
